Here are results for five molecules from ChEMBL document CHEMBL3272047, “3-N-Substituted aminomethyl derivatives of rifamycin SV. A convenient method of synthesis, cyclization of certain derivatives, and anticellular and antiviral activities of several derivatives” (J Med Chem, 1977).

A short description of series [1]: Cytotoxicity against mouse 3T3-FL cells after 24 to 120 hrs. It counts as cell-based. The following applies: read-out: MNTD>75. The method, boiled down: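 Uninfected 3T3 cells exposed to drug (0.25% Me2SO final, matched controls); triplicate plates counted at 24, 48, 96 and 120 h to build growth curves. Highest nontoxic level defined as logarithmic growth rate ≥75% of untreated and total growth after 5 days ≥75% of control.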

The test system of series [2] is Moloney murine sarcoma virus. The experiment in a line: Antiviral activity against Moloney murine sarcoma virus infected in mouse 3T3-FL cells assessed as inhibition of cellular focal transformation at highest nontoxic concentration after 5 days by microscopic analysis relative to control. The format is functional. The gist of the method:
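3T3FL cells seeded 1×10^5/dish in McCoy's 5A with 10% fetal calf serum, incubated overnight, primed with 25 µg/mL DEAE-dextran 20 min at room temperature, infected with ~100 FFU Moloney MSV (1 h adsorption, 37 °C); drug medium (0.25% Me2SO final) added, 5 days 37 °C without medium change; foci counted microscopically versus parallel control cultures.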

Consider `CNCc1c2c(O)c3c(O)c(C)c4c(c3c1O)C(=O)[C@@](C)(O/C=C/[C@H](OC)[C@@H](C)[C@@H](OC(C)=O)[C@H](C)[C@H](O)[C@H](C)[C@@H](O)[C@@H](C)/C=C/C=C(/C)C(=O)N2)O4`, for which the MNTC in series [1] amounted to 1400 nM. Moreover, in series [2], the “inhibition (INH)” value was 14%.
Take `CCCNCc1c2c(O)c3c(O)c(C)c4c(c3c1O)C(=O)[C@@](C)(O/C=C/[C@H](OC)[C@@H](C)[C@@H](OC(C)=O)[C@H](C)[C@H](O)[C@H](C)[C@@H](O)[C@@H](C)/C=C/C=C(/C)C(=O)N2)O4`: the MNTC in series [1] was 1300 nM. For the same molecule, the “inhibition (INH)” value in series [2] is listed as 10%.
Take `CO[C@H]1/C=C/O[C@@]2(C)Oc3c(C)c(O)c4c(O)c5c(c(O)c4c3C2=O)CNC(=N5)/C(C)=C\C=C\[C@H](C)[C@H](O)[C@@H](C)[C@@H](O)[C@@H](C)[C@H](OC(C)=O)[C@@H]1C`: in series [1], the MNTC amounted to 1400 nM. In addition, the “inhibition (INH)” value in series [2] worked out at 26%.
The matching figures for `CO[C@H]1/C=C/O[C@@]2(C)Oc3c(C)c(O)c4c(O)c5c(c(O)c4c3C2=O)CN(C)C(=N5)/C(C)=C\C=C\[C@H](C)[C@H](O)[C@@H](C)[C@@H](O)[C@@H](C)[C@H](OC(C)=O)[C@@H]1C`: 1400 nM and 0%.
As to `CO[C@H]1/C=C/O[C@@]2(C)Oc3c(C)c(O)c4c(O)c(c(CN)c(O)c4c3C2=O)NC(=O)/C(C)=C\C=C\[C@H](C)[C@H](O)[C@@H](C)[C@@H](O)[C@@H](C)[C@H](OC(C)=O)[C@@H]1C`, the MNTC in series [1] stood at 1400 nM. Also, the “inhibition (INH)” value in series [2] came to 0%.
